Test results reported in PMC4252766 (FEBS letters, 2014).

Columns and labels:
BRPF1 bromodomain [1] = conditions: ref [31]; cited from earlier work
BRPF1 bromodomain [2] = assay: X-ray crystallography of BRPF1 bromodomain with histone peptides; type: binding, human; conditions: co-crystal structures PDB 4QYL (H2AK5ac) and 4QYD (H4K12ac)
Outline: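 E. coli-expressed BRPF1 bromodomain (residues 629–742), gel-filtered into 20 mM Tris pH 8.0, 150 mM NaCl, 1 mM DTT; 2.3 mM protein + 5 mM peptide; drops at 4°C. H2AK5ac: 0.2 M NH₄SO₄, 0.1 M MES pH 6.5, 30% PEG MME 5,000, seeding, 1% propylene glycol. H4K12ac: 0.1 M HEPES pH 7.5, 10% PEG 6,000, 5% MPD. Flash-cooled, 100 K.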

Row | Substance | histone ligand preference (BRPF1 bromodomain [1]) | binding by x-ray crystallography (BRPF1 bromodomain [2])
1 | GKGGKGLG Kac GGAKR [H4K12ac] | preferentially binds | bind
2 | SGRG Kac QGGKARA [H2AK5ac] | preferentially binds | bind
